Results as given in ChEMBL document CHEMBL1142049, “1-(1-Naphthyl)piperazine as a novel template for 5-HT6 serotonin receptor ligands” (Bioorg Med Chem Lett, 2005).

Key:
[1] = molecular target: T1, 5-hydroxytryptamine receptor 6 (Homo sapiens, UniProt P50406); test: Binding affinity against 5 Hydroxy tryptamine 6 receptor
How it was run: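 Human 5-HT6 cDNA transiently expressed in HEK-293 cells, switched to dialyzed-serum medium, harvested 75 h post-transfection, PBS-washed and frozen as pellets. Nonspecific binding defined with 10 µM clozapine. Ki values from triplicate determinations.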

[2] = molecular target: T1, 5-hydroxytryptamine receptor 6; test: pA2 against 5-Hydroxytryptamine 6 receptor
[3] = molecular target: T1, 5-hydroxytryptamine receptor 6; test: Binding affinity against 5-hydroxytryptamine 6 receptor
How it was run: (§1)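 Human 5-HT6 cDNA transiently expressed in HEK-293 cells, switched to dialyzed-serum medium, harvested 75 h post-transfection, PBS-washed and frozen as pellets. [3H]LSD (1 nM final) displaced by unlabeled ligand (1–10,000 nM), 90 min at room temperature in 50 mM Tris-Cl, 10 mM MgCl2, 0.1 mM EDTA, pH 7.40. Nonspecific binding defined with 10 µM clozapine. Ki values from triplicate determinations.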

[4] = molecular target: T1, 5-hydroxytryptamine receptor 6; test: Binding affinity against 5-hydroxy tryptamine 6 receptor; how it was run: as §1

T1 sequence (P50406 whole entry): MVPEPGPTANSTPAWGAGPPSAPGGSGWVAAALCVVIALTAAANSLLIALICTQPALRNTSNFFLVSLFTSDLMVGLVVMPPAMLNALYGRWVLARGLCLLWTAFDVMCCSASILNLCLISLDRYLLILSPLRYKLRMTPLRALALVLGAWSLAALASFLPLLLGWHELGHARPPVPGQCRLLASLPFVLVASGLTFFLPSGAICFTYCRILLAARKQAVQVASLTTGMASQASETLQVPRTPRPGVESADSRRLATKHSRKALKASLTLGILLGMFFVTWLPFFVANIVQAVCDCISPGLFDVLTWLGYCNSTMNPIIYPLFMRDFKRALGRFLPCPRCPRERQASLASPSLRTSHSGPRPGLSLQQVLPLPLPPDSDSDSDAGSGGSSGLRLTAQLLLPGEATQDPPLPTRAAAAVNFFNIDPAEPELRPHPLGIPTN

SMILES | Ki [1] [nM] | other results
Nc1ccc(S(=O)(=O)c2cccc3ccccc23)cc1 | 34 | –
O=S(=O)(c1ccccc1)c1ccc(N2CCNCC2)c2ccccc12 | 3.8 | pA2 [2]: 7.5
Nc1ccc(S(=O)(=O)c2cc(Br)nc(N3CCNCC3)c2)cc1 | ~0.1 | –
O=C(c1ccccc1)c1ccc(N2CCNCC2)c2ccccc12 | 57 | –
Nc1ccc(S(=O)(=O)c2cc(Br)nc(N3CCCC3)c2)cc1 | ~1 | –
COc1ccccc1N1CCNCC1 | 1.2 | –
c1ccc(Cc2ccc(N3CCNCC3)c3ccccc23)cc1 | 35 | –
CCc1cc(N2CCNCC2)c2ccccc2c1 | 21 | –
O=S(=O)(c1ccc(NO)cc1)c1cccc2ccccc12 | 63 | –
c1ccc2c(N3CCNCC3)cccc2c1 | – | Ki [3]: 100 nM; Ki [4]: 120 nM
c1ccc(-c2ccc(N3CCNCC3)c3ccccc23)cc1 | 190 | –
Brc1ccc(N2CCNCC2)c2ccccc12 | 54 | –
c1ccc(-c2cc(N3CCNCC3)c3ccccc3c2)cc1 | 9.3 | –
Nc1ccc(S(=O)(=O)c2ccc(N3CCNCC3)c3ccccc23)cc1 | 0.9 | –
